Laboratory results reported in article PMC7132385 (Antiviral Research, 2007).
Converted amounts (≈) assume the structure as drawn. Where two headings read alike, the source gives them in different places.

Assays:
[1] = Maximum solubility of the compound; assay type: physicochemical
[2] = Cytotoxicity MTT assay, LR7 cells; assay type: cell-based, mouse; details: mouse
Procedure, shortened: (§1)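 Cells grown in DMEM with 10% FBS and antibiotics were kept with a range of test compound concentrations for 3 days at 37 °C, 5% CO2. MTT was added to 0.5 mg/ml final for 2 h at 37 °C. Medium was removed and cells were lysed in DMSO (10 min, room temperature, rocking). OD was read at 570 nm. CC50 is the concentration lowering viability of 50% of cells, ± S.D.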

[3] = Cytotoxicity MTT assay, Ederm cells; assay type: cell-based, equine; details: horse, equine dermis (Ederm) cells
Procedure, shortened: as §1

IBV Beaudette = experiment: Colorimetric MTT antiviral assay, IBV Beaudette; assay type: cell-based, infectious bronchitis virus; details: read-out: EC50 (50% inhibition of virus infection), IBV Beaudette
Procedure, shortened: (§2)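 100 TCID50 of virus was preincubated with graded test compound for 1 h at 37 °C, 5% CO2, added to PBS-DEAE-washed cells for 1 h, then removed, and compound was re-added at the same concentrations in DMEM with 5% FBS. MTT (0.5 mg/ml final) was added for 2 h at day 2 (FCoV 79-1683, FIPV 79-1146) or day 3 (others), then DMSO lysis and OD570. EC50 is 50% protection from CPE.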

Berne virus torovirus = experiment: Colorimetric MTT antiviral assay, Berne virus; assay type: cell-based, equine torovirus; details: read-out: EC50 (50% inhibition of virus infection), Berne virus torovirus
Procedure, shortened: as §2

[4] = test system: FCoV 79-1683 (serotype II); experiment: Immunoperoxidase; assay type: cell-based, feline coronavirus; details: read-out: EC50 (50% inhibition of virus infection), FCoV 79-1683 (serotype II)
Procedure, shortened: (§3)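 FCWF monolayers were given virus (MOI 0.5) that had been preincubated 1 h at 37 °C with test compound, for 1 h after a PBS-DEAE wash, then washed and given compound at the same concentrations. Cells were fixed in 4% formaldehyde for 15 min at 6 h post-infection (16 h for serotype I strain), permeabilised with 70% ethanol, and stained with cat FIP ascitic fluid plus HRP goat anti-cat. EC50 is 50% fewer microscopically counted infected foci than mock-treated cells.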

[5] = Cytotoxicity MTT assay, Vero cells; assay type: cell-based, simian; details: monkey (simian), Vero cells
Procedure, shortened: as §1

[6] = Cytotoxicity MTT assay, FCWF cells; assay type: cell-based, feline; details: cat, FCWF cells
Procedure, shortened: as §1

[7] = test system: porcine alveolar macrophages (PAMs); experiment: Cytotoxicity by EMA staining, PAMs; assay type: cell-based; details: read-out: CC50 (50% cytotoxicity), PAMs, 24 h, ± S.D.
[8] = test system: FIPV-Δ3abcFL (serotype II); experiment: Immunoperoxidase; assay type: cell-based, feline coronavirus; details: read-out: EC50 (50% inhibition of virus infection), FIPV-Δ3abcFL (serotype II)
Procedure, shortened: as §3

MHV-EFLM = experiment: Immunoperoxidase; assay type: cell-based, mouse hepatitis virus; details: read-out: EC50 (50% inhibition of virus infection), MHV-EFLM
Procedure, shortened: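 Murine LR7 fibroblasts expressing the MHV receptor were infected at MOI 0.5 with virus preincubated 1 h at 37 °C with test compound. After 1 h the inoculum was removed, cells were washed, and compound was re-added at the same concentrations. At 6 h cells were fixed in 4% formaldehyde and permeabilised with 70% ethanol. Immunoperoxidase staining used rabbit anti-MHV polyclonal plus HRP swine anti-rabbit. EC50 is the concentration lowering light-microscope infected-cell counts by 50% versus mock.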

[9] = test system: FIPV Black TN406HP (serotype I); experiment: Immunoperoxidase; assay type: cell-based, feline coronavirus; details: read-out: EC50 (50% inhibition of virus infection), FIPV Black TN406HP (serotype I)
Procedure, shortened: as §3

Equine arteritis virus = experiment: Colorimetric MTT antiviral assay, equine arteritis virus; assay type: cell-based; details: read-out: EC50 (50% inhibition of virus infection), Equine arteritis virus
Procedure, shortened: as §2

ST cells = experiment: Cytotoxicity MTT assay, ST cells; assay type: cell-based, porcine; details: read-out: CC50 (50% cytotoxicity), ST, 3 days, ± S.D.
Procedure, shortened: as §1

LR7 cells = experiment: Cytotoxicity MTT assay, LR7 cells; assay type: cell-based, mouse; details: read-out: CC50 (50% cytotoxicity), LR7; MTT assay, 3 days; ± S.D.
Procedure, shortened: as §1

retroviruses = details: read-out: EC50 against retroviruses; earlier studies; ref Balzarini et al., 1992; cited from earlier work
FCWF cells = experiment: Cytotoxicity MTT assay, FCWF cells; assay type: cell-based, feline; details: read-out: CC50 (50% cytotoxicity), FCWF; MTT assay, 3 days; ± S.D.
Procedure, shortened: as §1

[10] = test system: FIPV 79-1146 (serotype II); experiment: Colorimetric MTT antiviral assay, FIPV 79-1146; assay type: cell-based, feline coronavirus; details: read-out: EC50 (50% inhibition of virus infection), FIPV 79-1146 (serotype II), FCWF cells, 100 TCID50, 2 days, ± S.D.
Procedure, shortened: as §2

[11] = test system: FIPV Black TN406HP (serotype I); experiment: Colorimetric MTT antiviral assay, FIPV Black TN406HP; assay type: cell-based, feline coronavirus; details: read-out: EC50 (50% inhibition of virus infection), FIPV Black TN406HP (serotype I), FCWF cells, 100 TCID50, 3 days, ± S.D.
Procedure, shortened: as §2

[12] = test system: FCoV 79-1683 (serotype II); experiment: Colorimetric MTT antiviral assay, FCoV 79-1683; assay type: cell-based, feline coronavirus; details: read-out: EC50 (50% inhibition of virus infection), FCoV 79-1683 (serotype II), FCWF cells, 100 TCID50, 2 days, ± S.D.
Procedure, shortened: as §2

[13] = test system: equine dermis (Ederm) cells; experiment: Cytotoxicity MTT assay, Ederm cells; assay type: cell-based; details: read-out: CC50 (50% cytotoxicity), Ederm; MTT assay, 3 days; ± S.D.
Procedure, shortened: as §1

Vero cells = experiment: Cytotoxicity MTT assay, Vero cells; assay type: cell-based, simian; details: read-out: CC50 (50% cytotoxicity), Vero; MTT assay, 3 days; ± S.D.
Procedure, shortened: as §1

PRRSV Lelystad virus = experiment: Immunoperoxidase; assay type: cell-based, porcine reproductive and respiratory syndrome virus; details: IPOX assay; for PRRSV Lelystad virus infection of PAMs reduced to: at 2 μM; for EC50: read-out: EC50 (50% inhibition of virus infection), PRRSV Lelystad virus, PAMs, MOI 1, 10 h post-infection, ± S.D.
Procedure, shortened: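 Primary porcine alveolar macrophages were kept in EMEM with 10% FBS at 37 °C, 5% CO2. Virus at MOI 1 was preincubated 1 h at 37 °C with test compound, then added to cells for 1 h. Cells were washed with FBS-free medium and fixed in −20 °C methanol at 10 h post-infection. Peroxidase was blocked with azide/H2O2. Staining used anti-nucleocapsid MAb P3/27 with HRP anti-mouse. Infected cells were counted by light microscopy against mock-treated cells.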

TGEV Purdue = experiment: Colorimetric MTT antiviral assay, TGEV Purdue; assay type: cell-based, transmissible gastroenteritis virus; details: read-out: EC50 (50% inhibition of virus infection), TGEV Purdue, ST cells, 100 TCID50, 3 days, ± S.D.
Procedure, shortened: as §2

[14] = MTT assay, Vero cells, 100 TCID50, 3 days, ± S.D.
[15] = MTT assay, Ederm cells, 100 TCID50, 3 days, ± S.D.
[16] = IPOX assay, FCWF cells, MOI 0.5, 6 h post-infection, ± S.D.
[17] = IPOX assay, LR7 cells, MOI 0.5, 6 h post-infection, ± S.D.
[18] = IPOX assay, FCWF cells, MOI 0.5, 16 h post-infection, ± S.D.

| Molecule | CC50 [7] | CC50 (ST cells) | CC50 (LR7 cells) | CC50 (FCWF cells) | EC50 [10] | EC50 [11] | EC50 [12] | CC50 [13] | EC50 (IBV Beaudette; [14]) | EC50 (Berne virus torovirus; [15]) | EC50 [4, 16] | CC50 (Vero cells) | EC50 [8, 16] | EC50 (MHV-EFLM; [17]) | EC50 [9, 18] | PRRSV Lelystad virus infection of PAMs reduced to (PRRSV Lelystad virus) | EC50 (PRRSV Lelystad virus) | EC50 (TGEV Purdue) | EC50 (Equine arteritis virus; [15]) | further results |
| --- | --- | --- | --- | --- | --- | --- | --- | --- | --- | --- | --- | --- | --- | --- | --- | --- | --- | --- | --- | --- |
| CN[C@@H]1[C@H](O[C@@H]2OC[C@@H](O)[C@H](O)[C@H]2O)[C@@H](O)[C@H](O[C@H]2c3cc(C)c(C(=O)N[C@H](C)C(=O)O)c(O)c3-c3c(cc4c(c3O)C(=O)c3cc(OC)cc(O)c3C4=O)[C@@H]2O)O[C@@H]1C [PRM-A, pradimicin-A, reference compound] | 18100 ± 6400 nM | 121000 ± 27600 nM | – | – | – | – | – | – | – | – | – | – | – | – | – | – | – | – | – | solubility [1]: 120 µM (≈ 101 µg/mL); CC50 at 3 days [2]: > 120000 nM; CC50 at 3 days [3]: > 120000 nM; EC50 (IBV Beaudette; Avian coronavirus, Vero, 72 h): 2900 ± 2000 nM; EC50 (Berne virus torovirus; Equine torovirus, 72 h): 31000 ± 24000 nM; EC50 ([4]; Alphacoronavirus 1, 6 h): > 120000 nM; CC50 at 3 days [5]: 120000 ± 32400 nM; CC50 at 3 days [6]: > 120000 nM; EC50 ([8]; Alphacoronavirus 1, 6 h): > 120000 nM; EC50 (MHV-EFLM; Murine coronavirus, LR7, 6 h): 10700 ± 5800 nM; EC50 ([9]; Alphacoronavirus 1, 16 h): 7800 ± 2000 nM; EC50 (Equine arteritis virus; Equine arteritis virus, 72 h): > 120000 nM |
| Cymbidium sp. agglutinin [CA] | – | – | > 4000 nM | 3300 ± 800 nM | 290 ± 110 nM | 130 ± 2 nM | – | – | – | – | – | – | – | – | – | – | – | – | – | EC50 (retroviruses): 3 nM |
| Galanthus nivalis agglutinin [GNA] | > 2000 nM | > 2000 nM | > 2000 nM | > 2000 nM | 130 ± 2 nM | 8 ± 5 nM | 430 ± 300 nM | > 2000 nM | 0.2 ± 0.2 nM | 120 ± 90 nM | 200 ± 60 nM | > 2000 nM | 70 ± 40 nM | 40 ± 20 nM | 12 ± 6 nM | 40% | > 2000 nM | 4 ± 0.8 nM | 180 ± 70 nM | – |
| Hippeastrum hybrid agglutinin [HHA] | > 2000 nM | > 2000 nM | > 2000 nM | > 2000 nM | 100 ± 2 nM | 7 ± 3 nM | 110 ± 30 nM | 1900 ± 300 nM | 0.2 ± 0.2 nM | 70 ± 70 nM | 60 ± 20 nM | > 2000 nM | 30 ± 20 nM | 70 ± 20 nM | 4 ± 2 nM | 40% | > 2000 nM | – | 130 ± 40 nM | – |
| Urtica dioica agglutinin (protein, UniProt P11218 24-372, looked up) Lectin/endochitinase 1: QRCGSQGGGGTCPALWCCSIWGWCGDSEPYCGRTCENKCWSGERSDHRCGAAVGNPPCGQDRCCSVHGWCGGGNDYCSGSKCQYRCSSSVRGPRVALSGNSTANSIGNVVVTEPLFDQMFSHRKDCPSQGFYSYHSFLVAAESFPAFGTIGDVATRKREVAAFLAHISQATSGERSDVENPHAWGLCHINTTTVTENDFCTSSDWPCAAGKKYSPRGPIQLTHNFNYGLAGQAIGEDLIQNPDLVEKDPIISFKTALWFWMSQHDNKPSCHDIVLNANSAANRIPNKGVIGNIISRAFGHDDFAVRSSSIGFYKRYCDMLGVSYGHDLKYWFDNTPSSEFQRIQMRVAA | > 12000 nM | 6100 ± 1000 nM | 9900 ± 4800 nM | 2200 ± 300 nM | 240 ± 140 nM | 23 ± 12 nM | 110 ± 30 nM | 9500 ± 3100 nM | 50 ± 50 nM | 250 ± 200 nM | 170 ± 100 nM | 3400 ± 1300 nM | 140 ± 50 nM | 530 ± 20 nM | 20 ± 10 nM | – | 4800 ± 3200 nM | 80 ± 70 nM | 390 ± 10 nM | – |
| cyanovirin-N (protein, UniProt P81180 1-101, looked up) Cyanovirin-N: LGKFSQTCYNSAIQGSVLTSTCERTNGGYNTSSIDLNSVIENVDGSLKWQPSNFIETCRNTQLAGSSELAAECKTRAQQFVSTKINLDDHIANIDGTLKYE | – | – | > 2000 nM | 1400 ± 500 nM | – | – | – | – | – | – | – | – | – | – | – | – | – | – | – | – |
